E coli WT exp: E. coli BW25113 growth inhibition, expanded screen; AID 710; growth inhibition, % at 100 µM; OD600 absorbance; 0.15% of 98,000 active;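 active = growth inhibition above about 50% at one test dose, limit read from the data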;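 also: growth measured after 20 h incubation at 37 °C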
PostGolgi yeast: growth inhibition of a yeast mutant, post-Golgi transport screen; post-Golgi transport phenotypic cell assay; inhibition, % at 10 µM; 0.9% of 98,000 active; AID 739;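 also: yeast cells grown in 1536-well plates; yeast grown about 18 h at 30C before absorbance read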
PostGolgi ctrl: growth of the yeast control strain, post-Golgi counter-screen; efflux-deficient yeast background strain, growth absorbance A615, 16 h; inhibition, % at 10 µM; 5% of 98,000 active; AID 738
HER2 expr 66K: lowers expression of human Her2 kinase | P04626 | SKBR-3 HER2 protein level, AlphaScreen, 18-24 h; stronger effect = lower value | HER2 level % of control, % at 10 µM | 0.69% of 65,000 active;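 active = HER2 level under 5% of the carrier-only control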;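 also: lower value means stronger loss of Her2 protein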
Target sequence (P04626 whole entry, looked up): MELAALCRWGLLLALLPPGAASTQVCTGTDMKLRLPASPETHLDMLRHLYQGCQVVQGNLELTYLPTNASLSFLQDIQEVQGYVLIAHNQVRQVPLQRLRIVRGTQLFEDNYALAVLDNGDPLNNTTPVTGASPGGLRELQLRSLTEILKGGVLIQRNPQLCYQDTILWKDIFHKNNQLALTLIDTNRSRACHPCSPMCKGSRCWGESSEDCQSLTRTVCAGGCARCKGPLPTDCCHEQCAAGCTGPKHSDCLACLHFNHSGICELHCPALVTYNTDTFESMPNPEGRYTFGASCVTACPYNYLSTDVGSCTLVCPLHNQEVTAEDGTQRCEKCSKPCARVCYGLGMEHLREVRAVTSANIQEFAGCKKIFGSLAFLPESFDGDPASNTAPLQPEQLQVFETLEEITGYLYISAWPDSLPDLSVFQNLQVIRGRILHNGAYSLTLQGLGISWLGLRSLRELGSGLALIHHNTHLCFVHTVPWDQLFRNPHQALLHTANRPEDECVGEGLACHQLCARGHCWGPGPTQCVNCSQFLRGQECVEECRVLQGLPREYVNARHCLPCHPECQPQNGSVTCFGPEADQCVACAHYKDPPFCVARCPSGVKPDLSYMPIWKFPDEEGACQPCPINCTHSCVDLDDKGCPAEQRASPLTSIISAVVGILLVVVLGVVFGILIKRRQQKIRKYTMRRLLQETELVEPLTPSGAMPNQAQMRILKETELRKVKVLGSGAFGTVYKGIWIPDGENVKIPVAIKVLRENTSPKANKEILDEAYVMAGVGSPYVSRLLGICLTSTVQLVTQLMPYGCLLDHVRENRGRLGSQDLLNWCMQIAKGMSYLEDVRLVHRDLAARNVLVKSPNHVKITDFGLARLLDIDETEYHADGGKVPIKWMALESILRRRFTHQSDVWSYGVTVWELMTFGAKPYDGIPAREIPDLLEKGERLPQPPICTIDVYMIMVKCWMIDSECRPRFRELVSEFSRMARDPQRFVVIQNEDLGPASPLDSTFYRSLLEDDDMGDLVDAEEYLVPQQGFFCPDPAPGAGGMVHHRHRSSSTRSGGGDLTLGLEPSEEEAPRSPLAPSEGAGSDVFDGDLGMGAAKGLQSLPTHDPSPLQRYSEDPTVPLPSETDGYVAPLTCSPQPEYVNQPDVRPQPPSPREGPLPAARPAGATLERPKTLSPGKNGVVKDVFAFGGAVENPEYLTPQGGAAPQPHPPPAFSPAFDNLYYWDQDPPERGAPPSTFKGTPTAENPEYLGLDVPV
tolC growth inh: growth inhibitors of E. coli BW25113 tolC mutant; growth inhibition, % at 10 µM (by protocol); OD615; 2.2% of 65,000 active;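 active = growth inhibition at or above a cutoff equal to the mean over every tested compound plus 3 SD, cut at about 60% in these data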;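 also: growth measured after 20 h incubation at 37 °C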
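Material: E. coli BW25113 ΔtolC::kan, tolC deletion mutant strain. Measure: percent growth inhibition. Schedule: 37 °C, 20 h exposure. Doses: single-point testing at 10 µM. Signal: A615 absorbance measurement. Buffer or medium: kanamycin-containing LB broth (50 µg/mL).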
Of the large screens only hits and unclear results are named; the others gave an inactive call; ! = not confirmed by another sample. Most compounds without a hit are left out; they make up all but 6.6% or so of the library. Rule as the data show it, unless noted: active = inhibition above about 30%; inactive = the rest.

CC(=O)Nc1ccc(NC(=O)CN(c2ccc(F)cc2)S(=O)(=O)c2ccc3c(c2)OCCO3)cc1	none (no result: HER2 expr 66K, tolC growth inh)
CC(C)Cn1c(=O)c2ccccc2c2ccccc2c1=O	PostGolgi ctrl 33
CCC(C)NC(=O)c1ccccc1NC(=O)c1ccc(CSc2ccc(C)cc2)cc1 (configuration not stated)	none (no result: HER2 expr 66K, tolC growth inh)
O=C(CN1C(=O)C2C3C=CC(C3)C2C1=O)NCCc1ccccc1 (configuration not stated)	none
CCNC(=O)C1CC(=O)OC12CCCCC2 (configuration not stated)	none (no result: HER2 expr 66K, tolC growth inh)
Cc1noc(NS(=O)(=O)c2ccc(NC(=O)COc3ccc(Cl)cc3Cl)cc2)c1C	tolC growth inh 63
CC1CC(C)CN(c2ncc3c(n2)CC(c2ccccc2Cl)CC3=O)C1 (configuration not stated)	PostGolgi ctrl 31
Cc1ccc(NC(=O)CSc2nnc(CCNC(=O)OC(C)(C)C)o2)c(C)c1	PostGolgi ctrl 35 (no result: HER2 expr 66K, tolC growth inh)
N#Cc1cc2c(nc1SCc1cccc(Cl)c1)CCCCC2	none (no result: HER2 expr 66K, tolC growth inh)
Cc1cc(N2CCCc3ccccc32)n2ncnc2n1	none
O=c1c2ccccc2nc(SCc2cn3ccsc3n2)n1-c1ccc(F)cc1	PostGolgi ctrl 52
CCOc1cc(S(=O)(=O)n2cc(-c3ccc(F)cc3)c(N)n2)cc(OCC)c1OCC	tolC growth inh 63
CN1C(=O)C2(OCC(COc3ccc(Cl)cc3)O2)c2ccccc21 (configuration not stated)	tolC growth inh 71
CCC(CC)C(=O)Nc1cccc(C(=O)NCc2ccco2)c1	PostGolgi ctrl 42.4
Cc1cc(-c2c(C)[nH]n(-c3ccc(Cl)cc3)c2=O)n[nH]1	none (no result: HER2 expr 66K, tolC growth inh)
C=CCSC(=C(C#N)C#N)c1cc2c([nH]1)CCCC2	none (no result: HER2 expr 66K, tolC growth inh)
COc1ccc(C2=NCC(CSc3nnc(-c4ccc5c(c4)OCO5)o3)S2)cc1 (configuration not stated)	PostGolgi ctrl 37
CCN(CC)C(=O)CSc1ncnc2c1nnn2-c1ccc(OC)cc1	none
COC(=O)CCC(=O)c1oc2ccccc2c1N	none
CCOc1ccccc1NC(=O)c1ccc2nccnc2c1	none
NC(=O)c1ccc(C(F)(F)F)n(Cc2cccc(Cl)c2)c1=O	PostGolgi ctrl 60.7 (no result: HER2 expr 66K, tolC growth inh)
Oc1ccc(N2CCN(C(=S)NCCc3ccccc3)CC2)cc1	PostGolgi yeast 105, PostGolgi ctrl 90 (no result: HER2 expr 66K, tolC growth inh)
O=C(NCc1ccccc1)c1ccc(C(=O)N(C2CCCCC2)C2CCCCC2)cc1	PostGolgi ctrl 52 (no result: HER2 expr 66K, tolC growth inh)
O=C(COc1ccc(/C=N/NC(=O)c2ccccc2)cc1)Nc1ccc([N+](=O)[O-])cc1	PostGolgi ctrl 34.3 (no result: HER2 expr 66K, tolC growth inh)
COc1cc(OC)cc(C(=O)N2CCC(N3CCCCCC3)CC2)c1	none (no result: E coli WT exp, PostGolgi yeast, PostGolgi ctrl)
O=C1CNCc2[nH]c3ccccc3c2N1c1ccccc1	PostGolgi ctrl 32
N#Cc1c(NC(=O)COC(=O)c2ccc(F)cc2)sc2c1CCC2	PostGolgi ctrl 37 (no result: HER2 expr 66K, tolC growth inh)
Cc1ccccc1OCCCC(=O)Nc1nccs1	HER2 expr 66K -20
Cc1c([C@H]2[C@@H](CC#N)C2(C)C)c2ccccc2n1C	none
CCc1nnc(NC(=O)CN2CCN(c3ccccc3OC)CC2)s1	none
CN(C)c1ccnc(N(Cc2ccccc2)Cc2ccccc2)c1C#N	none (no result: HER2 expr 66K, tolC growth inh)
Cc1cc(C)nc(Nc2nc(C)c3cc4c(cc3n2)OCO4)n1	PostGolgi ctrl 36
Cc1c(C(=O)OCCOc2ccccc2)[nH]c2c1C(=O)CCC2	tolC growth inh 63
C1CCc2c(nc3nnnn3c2N2CCOCC2)C1	none
O=C(Nc1nc(-c2ccccn2)cs1)c1ccc(Cl)s1	PostGolgi yeast 37, tolC growth inh 100
CC(C)COC(=O)Nc1nnc(SCCOc2ccccc2)s1	none (no result: HER2 expr 66K, tolC growth inh)
Clc1ccc(-c2nn3c(-c4ccncc4)nnc3s2)c(Cl)c1	none (no result: E coli WT exp, PostGolgi yeast, PostGolgi ctrl)
CC(C)N1C(=O)C2C(C(=O)NCc3ccccc3)C3C=CC2(O3)C1C(=O)NC(C)(C)C (configuration not stated)	PostGolgi ctrl 42

Assay outcomes (PubChem)
